Assay results collected from several papers.
Protocols differ between the studies behind these lines.
Target: Serine/threonine-protein kinase WNK1 (WNK1, Homo sapiens, UniProt Q9H4A3)

SMILES	read-out	technique	concentration	remaining binding [%]
COc1ccnn2ncc(-c3ccnc(N(C)C)n3)c12	binding		1 µM	100
COc1cnc(Nc2cccc(S(N)(=O)=O)c2)nc1N1CCN(c2ccccc2)C(=O)C1	binding	competition with immobilised ligand	1 µM	0
CN(C)c1nccc(-c2cnn3ncccc23)n1	binding		1 µM	100
Cc1nc(N2CC[C@@H](O)C2)ncc1-c1cc(C(F)(F)F)cc2[nH]ncc12	binding	competition with immobilised ligand	1 µM	71
FC(F)(F)Oc1cccc(-c2cnc3ccc(-c4ccncc4)nn23)c1	binding	competition with immobilised ligand	5 µM	79
C[C@H]1CCN(c2nccc(-c3cnn4ncccc34)n2)C1	binding		1 µM	91
NS(=O)(=O)c1cc(NC(=O)C2(c3ccccc3Cl)CC2)ccc1Oc1cccc(Cl)c1	cell-free assay	competition with immobilised ligand	1 µM	88
CN(CCCC(F)(F)F)c1nccc(-c2cnn3ncccc23)n1	binding		1 µM	100
Cc1cc(-n2nc(Cc3cc(F)cc(C(F)(F)F)c3)nc2C)ccc1C(N)=O	cell-free assay	competition with immobilised ligand	1 µM	100
Cc1cnc(Nc2ccc(C(=O)N3CCC(N4CCCC4)CC3)cc2)nc1-c1cc2ccccc2s1	binding	competition with immobilised ligand	1 µM	90
COc1ncc2cc3ccccc3nc2c1C#N	cell-free assay	competition with immobilised ligand	5 µM	95
Cc1nccc(COC(=O)N2C[C@@H]3[C@@H](CNC(=O)c4ccc5[nH]nnc5c4)[C@@H]3C2)n1	cell-free assay	competition with immobilised ligand	1 µM	86
CC1CCCN1c1nccc(-c2cnn3ncccc23)n1 (stereo not drawn)	binding		1 µM	98
O=C(NCCCN1CCOCC1)c1ccc(Nc2nccc(-c3cc4ccccc4s3)n2)cc1	binding	competition with immobilised ligand	1 µM	98
c1cncc(-c2cccc(Nc3nccc(NC4CCCCC4)n3)c2)c1	binding	competition with immobilised ligand	10 µM	87
Cc1cnn2ncc(-c3ccnc(N(C)C)n3)c2c1	binding		1 µM	94
CC(C)CC(=O)N1CCc2nc(-c3ccc(Br)cc3)nc(N(C)Cc3ccccc3)c2C1	cell-free assay	competition with immobilised ligand	0.1 µM	100
O=C(Nc1c[nH]nc1C(=O)NC1CCNCC1)c1cc(F)cc(F)c1	binding	competition with immobilised ligand	1 µM	100
